This is a sample that favours compounds with a hit; in the whole collection about 4.6% have one here.
GPR7 antagonist: blocks human GPR7 receptor signaling | inhibition, % at 4.4 µM | AID 1861 | 1.1% of 290,000 active | P48145 | GPR7-expressing cells, fluorescence antagonist assay; in the data active = inhibition above about 16%, passing the limit was not always enough;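 also: cells stimulated with the agonist NPW; 0% = agonist with vehicle and 100% = vehicle without agonist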
TAAR1 ag: human TAAR1 agonism | Q96RJ0 | CHO RD-HGA16 TAAR1, Fluo-8 calcium fluorescence; vehicle wells 0%, saturating PEA agonist 100% | activation, % at 3 µM | 0.99% of 360,000 active | AID 624467;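 active = activation above the mean activation of all test compounds in the run plus 3 SD, cut at about 38% in these data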
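Assay system – CHO-derived RD-HGA16 cells with stable Gα16 and human TAAR1 · Compound dosing – one-point dosing at 3 µM (nominal) · Incubation – 17-24 h seeding, 75 min 37 °C dye, 30 min RT · Measured by – kinetic Fluo-8 calcium fluorescence · Control set – DMSO vehicle as 0%, PEA at EC100 as 100% · Repeats – single well for each compound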
OX1R antag-1: human HCRTR1 antagonism | AID 434989 | CHO/OX1R cells, Fluo-8 calcium fluorescence, orexin A | O43613 | inhibition, % at 5 µM | 0.43% of 330,000 active;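 active = inhibition above its plate's threshold, mean inhibition of all tested compounds on the plate plus 3 SD, cut at about 37% in these data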;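 also: 0% = orexin A challenge wells and 100% = SB-334867-A antagonist wells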
Target sequence (O43613 whole entry, looked up): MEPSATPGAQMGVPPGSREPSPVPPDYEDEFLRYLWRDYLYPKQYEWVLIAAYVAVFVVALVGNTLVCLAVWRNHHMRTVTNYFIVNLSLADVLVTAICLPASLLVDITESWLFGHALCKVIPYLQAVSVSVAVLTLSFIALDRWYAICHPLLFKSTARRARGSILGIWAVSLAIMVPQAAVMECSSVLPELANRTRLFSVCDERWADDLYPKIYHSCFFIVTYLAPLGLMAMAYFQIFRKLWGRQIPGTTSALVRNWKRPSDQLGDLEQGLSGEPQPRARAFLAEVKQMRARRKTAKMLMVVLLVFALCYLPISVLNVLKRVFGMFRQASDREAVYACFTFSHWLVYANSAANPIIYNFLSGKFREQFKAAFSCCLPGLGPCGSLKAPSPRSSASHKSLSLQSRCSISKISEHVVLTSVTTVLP
TAAR1 antag: human TAAR1 antagonism. inhibition, % at 3 µM. Q96RJ0. CHO RD-HGA16 TAAR1, Fluo-8 calcium fluorescence, antagonist. 1.5% of 360,000 active. AID 624466;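 active = inhibition above a per-plate cutoff, the mean inhibition of test compounds on that plate plus 3 SD, cut at about 49% in these data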;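 also: 0% = DMSO plus EC80 beta-PEA response and 100% = DMSO alone without agonist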
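Test system: RD-HGA16 CHO cells with stable hTAAR1 and Gα16 / Probe or stimulus: EC80 β-phenethylamine stimulus / Times: seeding 17-24 h prior, 75-min 37 °C, 30-min RT dye loading / Detection: Fluo-8 calcium-sensitive fluorescence / Read-out basis: % inhibition scaled between DMSO and EC80 PEA controls / Repeats: singlicate, one well per test compound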
OX1R antag-2: blocks the human orexin 1 receptor. O43613. OX1R-expressing cells, FRET antagonist read-out. inhibition, % at 6.6 µM. 1.8% of 330,000 active; in the data active = inhibition mostly above about 38%, no sharp cut-off; inactive = mostly below about 40%;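 also: 0% = agonist challenge alone and 100% = reference antagonist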
CHO parental Ca: signal in parental CHO cells, OX1R antagonist counter-screen. parental CHO-K1, ATP-induced calcium, Fluo-8 fluorescence. inhibition, % at 5.6 µM. 0.63% of 330,000 active. AID 463079;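 active = inhibition above that plate's mean sample inhibition plus 3 SD, cut at about 26% in these data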;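 also: 0% = ATP-challenged DMSO wells and 100% = DMSO wells without ATP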
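material = parental CHO cells | also added = ATP as calcium-mobilizing challenge | dosing = single point at 5.6 µM | detection = intracellular calcium via Fluo-8 no-wash fluorescent dye | read-out = % inhibition | benchmarks = low control ATP plus DMSO, high control DMSO only | repeats = one well per compound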
Active calls of the source: *; / = not tested or not shown.

SMILES	GPR7 antagonist	TAAR1 ag	OX1R antag-1	TAAR1 antag	OX1R antag-2	CHO parental Ca
COCC(=O)NNC(=S)Nc1cccc(C)c1C	-14.2	7.8	1.0	2.2	5.5	-5.3
COc1ccccc1N1CCN(C(=O)c2ccccc2N(C)S(=O)(=O)c2ccc(C)cc2)CC1	-19.5	8.5	-30.7	30.3	29.7	-24.8
COc1ccc(-c2csc(NC(=O)CCn3cnc4ccccc4c3=O)n2)cc1OC	-3.2	19.8	-9.4	55.2*	15.3	-15.1
O=C(Nc1cccnc1)c1ccc(-c2ccc(Cl)cc2)o1	-7.6	1.3	-28.3	-5.8	46.1	-26.9
Cc1ccc(NC(=O)CN2C(=O)NC(Cc3ccccc3)C2=O)cc1Cl (centres undefined)	/	4.6	-14.8	-6.1	5.1	-10.8
O=C1OC(c2ccc3c(c2)OCO3)N(C(=O)c2ccc(Cl)c(Cl)c2)c2ccccc21 (centres undefined)	2.3	6.8	-1.0	18.6	76.2*	2.2
O=C(Nc1nc2ccc(S(=O)(=O)N3CCCC3)cc2s1)C1CCCCC1	29.1	43.5*	2.4	8.0	7.8	-9.3
CCCCS(=O)(=O)/C=C\C=C/S(=O)(=O)CCCC	40.3*	/	-30.3	/	13.5	2.0
COc1ccc(C(CNC(=O)c2ccc(-c3ccccc3Cl)o2)N2CCCC2)cc1 (centres undefined)	/	41.8*	/	-10.5	/	/
O=C(Nc1ccc2c(c1)OCO2)c1c(Cl)nc2sccn12	-15.4	3.9	-15.7	-8.0	58.1*	-31.0
O=C(NC1CCCC1)C(c1ccc(F)cc1)N(Cc1ccc(Cl)cc1)C(=O)CCl (centres undefined)	2.5	3.4	-33.5	11.5	-1.5	-3.6
CC1CN(Cc2cc(=O)n3ccsc3n2)CC(C)O1 (centres undefined)	-6.7	40.1*	-6.8	-11.1	8.1	-17.8
Oc1ccccc1CNc1ccc(Br)cn1	68.5*	0.1	12.5	70.8*	29.9	0.6
CC(=O)c1ccc(Nc2nc(C(N)Cc3ccc(C(F)(F)F)cc3)cs2)cc1 (centres undefined)	/	52.4*	/	35.7	/	/
Cc1noc(C)c1S(=O)(=O)N(C)C[C@H]1OCc2cnnn2CCCC(=O)N([C@@H](C)CO)C[C@H]1C	/	4.2	/	-12.9	/	/
CCCCCN(C(=O)CCC(=O)OCc1cc(C)ccc1C)c1c(N)n(CCCC)c(=O)[nH]c1=O	/	0.8	-31.1	-4.7	10.6	-17.4
O=C(c1ccco1)N1CCN(Cc2cc(=O)c(OCc3ccc([N+](=O)[O-])cc3)co2)CC1	/	-0.1	-11.7	-32.4	38.8*	-5.1
COc1ccc2[nH]c(=O)c(CN(CC3CCCO3)S(=O)(=O)c3ccccc3)cc2c1 (centres undefined)	-19.4	13.9	-21.1	41.0	14.6	-31.2
COc1cccc(-c2ccc(C#N)c(SCC(=O)NCCc3cccc(Cl)c3)n2)c1	2.3	8.4	2.2	72.1*	17.0	-8.9
CC(=O)Nc1ccc(N=NC2C(=O)N(C(N)=S)N=C2C)cc1 (centres undefined)	-13.0	5.5	-9.7	1.3	33.5*	-6.9
CCc1cc(-c2[nH]ncc2-c2ccc([N+](=O)[O-])cc2)c(O)cc1OC	-1.4	/	-10.1	/	17.2	59.6*
Nc1ncnc(Sc2ccccc2)c1[N+](=O)[O-]	-9.3	1.9	-8.3	-0.4	46.4*	-2.6
Nn1c(SCc2ccccc2)nc2c(cnn2-c2ccccc2)c1=O	0.4	4.8	-21.4	-13.8	13.4	3.7
C=C(CCO)C1=CCN(S(=O)C(C)(C)C)[C@H]1CCO (some centres undefined)	/	2.1	/	5.5	/	/
COc1ccccc1-c1oc2ccccc2c1C#CC1(N)CCCCC1	/	38.2*	5.8	7.8	4.2	4.0
CCC(=O)OCCn1c(=O)c2cc3c(=O)n(CCOC(=O)CC)c(=O)c3cc2c1=O	7.8	0.7	-2.3	3.7	18.6	1.6
CC(C)NC(=S)N(CCc1ccncc1)C(C)C	-17.3	-2.6	-5.2	-0.6	-2.2	-8.8
Cc1cccc(NS(=O)(=O)c2nnc(NC(=O)c3cccc(C)c3)s2)c1	3.6	2.3	17.2	13.1	63.3*	0.6

Screens (PubChem)
